Reference: PMC10834355 (Cell metabolism, 2023)
Read-outs that look alike come from different tables or passages of the source. Values belong to the molecule of their own block, whether it stands above or below them.

What was measured:
[1] = system: human β-cell; conditions: ref El Ouaamari et al., 2016; cited from earlier work
[2] = target: porcine pancreatic elastase (pPE) (Sus scrofa, UniProt P00772); experiment: Absorbance-based protease activity assay, pPE; type: biochemical
Method in brief: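 Porcine pancreatic elastase (500 ng) was combined with 15 two-fold dilutions of test compound, starting at 20 μM. Controls were enzyme-free blank wells and enzyme-plus-DMSO wells. After 3 min at 37°C, N-methoxysuccinyl-Ala-Ala-Pro-Val-p-nitroanilide substrate was added. After 2 h at 37°C, absorbance at 405 was read every 15 s for 21 reads (5 min).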

[3] = system: Ins+ cells; experiment: β-cell regeneration after metronidazole ablation in Tg; type: in vivo, zebrafish (Danio rerio); conditions: added to growth medium 4–6 dpf, vs DMSO
Method in brief: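 Tg(ins:flag-NTR);Tg(tp1:H2BmCherry) zebrafish larvae had β-cells ablated in E3 medium with 10 mM metronidazole, 1% DMSO and 0.2 mM 1-phenyl-2-thiourea from 3 to 4 dpf. From 4 to 6 dpf, larvae were exposed to DMSO or test compound in the medium. Larvae then euthanized, fixed, immunostained with anti-insulin (1:100), imaged and Ins+ cells counted.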

[4] = target: human pancreatic elastase (PE); experiment: Absorbance-based protease activity assay, human PE; type: biochemical; conditions: read-out: IC50 PE
Method in brief: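 Human pancreatic elastase (500 ng) mixed with 15 two-fold dilutions of test compound starting at 20 μM. Blank (no-enzyme) and DMSO wells serve as controls. Preincubated 3 min at 37°C, then N-methoxysuccinyl-Ala-Ala-Pro-Val-p-nitroanilide added. After 2 h at 37°C, absorbance read at 405 nm, 21 reads over 5 min. IC50 derived from the dilution series.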

[5] = target: T1, human neutrophil elastase (NE) (Homo sapiens, UniProt P08246); experiment: Absorbance-based protease activity assay, human NE; type: biochemical
T1 sequence (P08246 30-267): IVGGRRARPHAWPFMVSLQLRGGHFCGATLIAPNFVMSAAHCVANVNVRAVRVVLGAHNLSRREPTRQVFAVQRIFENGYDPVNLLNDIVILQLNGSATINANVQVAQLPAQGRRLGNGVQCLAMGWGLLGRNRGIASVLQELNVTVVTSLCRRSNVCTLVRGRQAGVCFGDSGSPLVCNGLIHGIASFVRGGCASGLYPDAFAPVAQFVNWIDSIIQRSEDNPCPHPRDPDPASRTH

[6] = system: EndoC-βH1 cells; experiment: Phospho-ERK1/2 Western Blotting; type: cell-based, human; conditions: PE +/− telaprevir for 30 min
[7] = system: human islets; experiment: Western Blotting of phosphoproteins in human islets; type: cell-based; conditions: telaprevir 1.5 or 150 μM for 30 min
Method in brief: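 Human islets cultured overnight in Miami Media #1A at 37°C, 5% CO2, then exposed to test compound for 30 min. RIPA lysates with protease and phosphatase inhibitors, protein by BCA, immunoblotted with phospho-specific and total antibodies.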

[8] = system: human β-cells; experiment: Proliferation; type: cell-based; conditions: 24 h, non-diabetic human islets
[9] = system: EndoC-βH3 cells; experiment: Viability assays; type: cell-based, human
Method in brief: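 EndoC-βH3 cells exposed to 1 μM tamoxifen for 21 days, then 14 days wash-out. Starved overnight in 2.8 mM glucose medium and stimulated in 2.8 mM glucose with 0.1% BSA. Cells then trypsinized and labelled with EdU 5 μM for 3 h at 37°C, plus Annexin V. Up to 10,000 cells counted by flow cytometry. Caspase-3 activity measured colorimetrically at 405 nm.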

[10] = system: primary human β-cell cultures; experiment: Viability assay in dispersed human islet cells; type: cell-based
Method in brief: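 Human islets dispersed with TrypLE for 30 min at 37°C, neutralized with FBS, seeded on ECM/fibronectin and left overnight. Pretreated 24 h with water or FSLLRY-NH2 plus EdU 10 μM, then 24 h with vehicles or compounds plus EdU 10 μM. β-cells labelled with DA-ZP1; EdU Click-iT Alexa 647 and APC Annexin V. ≥4000 live (Zombie NIR-negative) cells counted by flow cytometry.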

[11] = system: EndoC-βH1 cells; experiment: Static glucose-stimulated insulin secretion assay; type: cell-based, human
Method in brief: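 EndoC-βH1 cells kept overnight in 2.8 mM glucose DMEM growth medium with vehicles (PBS, DMSO), PE 500 ng/ml and/or test compound 1.5 μM. Preincubated 1 hr in KRB (NaCl 115, NaHCO3 24, KCl 5, MgCl2 1, CaCl2 1, HEPES 10 mM; 0.2% BSA) at 2.8 mM glucose. Then 1 hr in KRB at 2.8 or 11.1 mM glucose with PE ± test compound. DNA content measured.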

[12] = system: HFD mice; experiment: High-fat diet insulin-resistant mice, osmotic pump treatment; type: in vivo, C57BL6/J mice
Method in brief: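 Male C57BL6/J mice, obtained at 4 weeks old, kept on low-fat or high-fat diet for 24 weeks. From week 20, weight-matched animals received vehicle (DMSO) or test compound at 30 or 300 μg/kg/day for 28 days by subcutaneous osmotic pump; low-fat mice got vehicle. GTT, ITT and in vivo GSIS at weeks 0 and 4; insulin by ELISA. Pancreas sections used for immunofluorescent β-cell proliferation and mass.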

[13] = system: human islets; experiment: Phospho-antibody microarray; type: cell-based; conditions: 30 min
Method in brief: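 Human islets cultured overnight in Miami Media #1A at 37°C, 5% CO2. 200 hand-picked islet equivalents collected after 10- or 30-min stimulation and processed for the phospho-antibody array.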

[14] = target: T2, human cathepsin G (Homo sapiens, UniProt P08311); experiment: Absorbance-based protease activity assay, human cathepsin G; type: biochemical
T2 sequence (P08311 21-255): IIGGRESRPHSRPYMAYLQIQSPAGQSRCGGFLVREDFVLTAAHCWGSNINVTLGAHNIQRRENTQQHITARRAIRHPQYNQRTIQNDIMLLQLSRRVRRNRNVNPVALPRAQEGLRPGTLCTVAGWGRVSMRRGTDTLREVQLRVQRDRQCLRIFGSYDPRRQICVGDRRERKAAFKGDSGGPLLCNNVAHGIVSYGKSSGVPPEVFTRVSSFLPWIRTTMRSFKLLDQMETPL
Method in brief: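 Human cathepsin G (500 ng) combined with 15 two-fold dilutions of test compound from 20 μM; blank and DMSO wells included. After 3 min at 37°C, succinyl-Ala-Ala-Pro-Phe-p-nitroanilide substrate added and absorbance at 405 nm read immediately, 21 reads over 5 min.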

[15] = system: EndoC-βH1 cells; experiment: Phospho-PAK1 Western Blotting; type: cell-based, human
Method in brief: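 EndoC-βH1 cells transfected with scramble oligo or siFAK, or with empty vector or C-terminal 3X FLAG-tagged PTK2 cDNA (lipofectamine). Cells starved overnight in growth medium with 2.8 mM glucose, then stimulated in 2.8 mM glucose plus 0.1% BSA with PBS or PE ± test compound. siFAK cells treated 30 min. RIPA lysates with protease/phosphatase inhibitors, BCA assay, immunoblot for PAK1 S144 and total PAK1.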

[16] = system: transplanted human islets; type: in vivo, NSG mice; conditions: 4 weeks
Method in brief: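 Male 8–10-week NSG mice received 1000 hand-picked human islet equivalents under the kidney capsule. After engraftment, vehicle (DMSO) or test compound was given by osmotic pump for 28 days. Grafts fixed overnight at 4°C in zinc formalin and cut as 5-μm paraffin serial sections. Sections co-stained for Ki67 or pHH3 with insulin and DAPI; cell death by TUNEL.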

[17] = system: EndoC-βH1 cells; experiment: Brillouin microscopy of cell stiffness; type: cell-based, human; conditions: PE 250 ng/ml, or PE + telaprevir (750 nm), 24 hr
Method in brief: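 After 24 hr incubation, stiffness of 12 cells per condition mapped by confocal Brillouin microscopy: 780 nm single-frequency laser, virtually imaged phase array spectrometer, non-contact longitudinal mechanical read-out.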

[18] = system: HCV-infected individuals with diabetes; conditions: ref Davis et al., 2017; Tallón de Lara et al., 2014; cited from earlier work
[19] = telaprevir HD 300 μg/kg/day, osmotic pumps

Sequence of porcine pancreatic elastase (pPE) (P00772 27-266): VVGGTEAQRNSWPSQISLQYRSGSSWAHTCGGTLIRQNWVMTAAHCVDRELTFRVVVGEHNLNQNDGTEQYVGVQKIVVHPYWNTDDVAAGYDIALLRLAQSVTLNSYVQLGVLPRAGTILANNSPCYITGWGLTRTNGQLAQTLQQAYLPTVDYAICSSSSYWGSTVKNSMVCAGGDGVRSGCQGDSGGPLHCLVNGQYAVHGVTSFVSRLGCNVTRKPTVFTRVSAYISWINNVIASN

Molecule: CC(C)[C@@H]1C(=O)N(S(C)(=O)=O)[C@@H]2CCN(C(=O)/C=C/CN3CCCCC3)[C@H]21.Cl [GW311616A]
human β-cell proliferation [1]: enhance human β-cell proliferation

IC50 [2]: 2000 nM
IC50 [4]: 2300 nM
Molecule: CC(C)(C)C(=O)Oc1ccc(S(=O)(=O)Nc2ccccc2C(=O)NCC(=O)O)cc1 [sivelestat]
human β-cell proliferation [1]: enhance human β-cell proliferation
Ins+ cells after β-cell ablation [3]: trend towards an increase

IC50 [5]: 33600 nM
IC50 [2]: 107000 nM
IC50 [4]: 3600 nM
Molecule: C[C@@H](O)[C@H]1C(=O)N2C(C(=O)O)=C(SC3CN(C4=NCCS4)C3)[C@H](C)[C@H]12 [tebipenem]

Molecule: CCC[C@H](NC(=O)[C@@H]1[C@H]2CCC[C@H]2CN1C(=O)[C@@H](NC(=O)[C@@H](NC(=O)c1cnccn1)C1CCCCC1)C(C)(C)C)C(=O)C(=O)NC1CC1 [telaprevir]
IC50 [5]: 3600 nM
concentrations that partially inhibit human NE activity [5]: > 10 µM
phospho-ERK1/2 levels [6]: significantly increased phospho-ERK1/2 levels
IC50 ([2]; read-out: IC50 pPE): 40.2 nM
phosphorylation levels of PAK1, PTK2B and ERK1/2 [7]: up-regulated
proliferation of other islet cell types, including α-cells and δ-cells [8]: did not significantly stimulate proliferation
β-cell apoptosis (TUNEL) ([8]; telaprevir at 100 μg/ml): significantly reducing apoptosis
β-cell proliferation (Ki67 or pHH3), increase compared to control ([8]; telaprevir at 100 μg/ml): ~ 3 fold
regeneration levels and survival of siFAK FSLLRY-treated cells ([9]; PE + telaprevir): restored
proliferation/apoptosis ratio (β-cell viability) in scramble cells ([9]; tamoxifen-treated EndoC-βH3, PE, or PE + telaprevir): boosted β-cell viability levels even higher than control cells
β-cell viability (EdU+/Annexin V+ in DA-ZP1+ cells) ([10]; PE +/− telaprevir for 24 h): significantly improved β-cell survival
glucose responsiveness (GSIS) in cells treated with PE ([11]; PE 500 ng/ml + telaprevir 1.5 μM): restore glucose responsiveness
β-cell function (GSIS) in the absence of PE ([11]; telaprevir 1.5 μM alone): maintained normal function
Ins+ cells after β-cell ablation [3]: significant increase
insulin sensitivity or GSIS ([12]; 4-week time point, vs HFD vehicle): did not affect
glucose tolerance ([12]; high dose 300 μg/kg/day, week 4, vs HFD vehicle): improvement in glucose tolerance
random-fed blood glucose levels or body weights ([12]; telaprevir 30 or 300 μg/kg/day vs HFD vehicle): did not exhibit differences
area under the curve during GTT ([12]; telaprevir HD 300 μg/kg/day): statistically similar to the LFD vehicle group, although not significantly different from vehicle-HFD mice
β-cell mass ([12]; telaprevir HD 300 μg/kg/day vs HFD vehicle): significantly higher β-cell mass
4 h fasting C-peptide and fasting blood glucose ([12]; telaprevir HD, after 4-week treatment compared to week 0): lowered
β-cell mass ([12]; telaprevir LD 30 μg/kg/day vs HFD vehicle): comparable
β-cell size ([12]; telaprevir LD and HD vs HFD vehicle): slightly lower β-cell size
IC50 [4]: 15.8 nM
protease-activated receptor (PARs) signaling cascade [13]: significantly modulated
inhibition of human cathepsin G [14]: virtually no effect
phospho-PAK1 levels in scramble cells ([15]; 30 min, PE vs PBS, or PE + telaprevir at high dose vs PE alone): significantly increasing phosphorylation of PAK1
phosphorylated PAK1 in siFAK cells ([15]; PE + telaprevir vs PE-treated siFAK samples, 30 min): significantly decreased
phospho-PAK1 levels in EV (empty vector) cells ([15]; PE, or PE + telaprevir): restored
blood glucose (random-fed or fasting) levels, body weight, glucose sensitivity or human C-peptide levels ([16]; 30 or 300 μg/kg/day, vs vehicle): did not observe differences between groups
Ki67+ β-cells in human grafts [16, 19]: increase
TUNEL+ β-cells in human grafts [16, 19]: decrease
Brillouin frequency shift (stiffness) [17]: completely reverse these effects
HbA1C levels [18]: reduce
circulating C-peptide [18]: increase

Molecule: FSLLRY-NH2
capacity of telaprevir to counteract the detrimental effects of PE in FSLLRY-NH2 treated cells ([10]; FSLLRY-NH2 pre-incubation, PE + telaprevir 24 h): impaired

B1: SerpinB1: endogenous protease (elastase) inhibitor derived from the liver that promotes human β-cell proliferation (protein, UniProt P30740 1-379, looked up)
Leukocyte elastase inhibitor: MEQLSSANTRFALDLFLALSENNPAGNIFISPFSISSAMAMVFLGTRGNTAAQLSKTFHFNTVEEVHSRFQSLNADINKRGASYILKLANRLYGEKTYNFLPEFLVSTQKTYGADLASVDFQHASEDARKTINQWVKGQTEGKIPELLASGMVDNMTKLVLVNAIYFKGNWKDKFMKEATTNAPFRLNKKDRKTVKMMYQKKKFAYGYIEDLKCRVLELPYQGEELSMVILLPDDIEDESTGLKKIEEQLTLEKLHEWTKPENLDFIEVNVSLPRFKLEESYTLNSDLARLGVQDLFNSSKADLSGMSGARDIFISKIVHKSFVEVNEEGTEAAAATAGIATFCMLMPEENFTADHPFLFFIRHNSSGSILFLGRFSSP
human β-cell proliferation [1]: promotes human β-cell proliferation
